The pIC50 is the IC50 on a negative log10 scale, so that one unit is a factor of ten. As a reminder, the pKi is the negative decadic logarithm of the Ki, by convention in mol/L.

pIC50, pKi: −log10 of the molar value. Calls of active or inactive are those of the source. No cut-off for these calls is given here.

The values that follow come from ChEMBL document CHEMBL4831543, “Design of Transmembrane Mimetic Structural Probes to Trap Different Stages of γ-Secretase-Substrate Interaction” (J Med Chem, 2021).

Assay [1] addresses T1, Gamma-secretase (Homo sapiens) (UniProt Q96BI3+Q9NZ42+Q8WW43+P49768+Q92542+P49810). The experiment in a line: Inhibition of HPI-Bpa-Bt labelling of gamma secretase (unknown origin) expressed in HEK293 cells at 10 uM preincubated for 1.5 hrs followed by irradiation for 30 mins by Western blot analysis. Type of assay: cell-based. The following applies: time 2.0 hrs. The method in brief:
(§1)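 Purified γ-secretase, 2 nM, preincubated 30 min at 37 °C in assay buffer (50 mM HEPES pH 7.0, 150 mM NaCl, 0.025% DOPC, 0.1% DOPE, 0.25% CHAPSO). Biotinylated photoprobe added at 1 μM, with or without 10 μM competitor, for 1.5 h at 37 °C. UV 350 nm for 30 min on ice, streptavidin pull-down, six washes. Presenilin-1 NTF detected by western blot.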

Assay [2] has as its target T1, Gamma-secretase (Homo sapiens). The experiment in a line: Inhibition of TSA-Bpa-Bt labelling of gamma secretase (unknown origin) expressed in HEK293 cells at 10 uM preincubated for 1.5 hrs followed by irradiation for 30 mins by Western blot analysis. The class given is cell-based. The following applies: time 2.0 hrs. In short, it runs like this: as §1
In general terms: A western blot detects proteins with antibodies after separation by electrophoresis.

For assay [3] the target is unchanged. As to the kind of experiment: Competitive inhibition of HPI 2 binding to gamma secretase (unknown origin). Type of assay: protein-complex assay. The method in brief: (§2)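 Cross-competition kinetics using the standard activity assay. Purified γ-secretase from suspension HEK293 cells, expressed from a tetracistronic vector, in detergent-lipid buffer (HEPES pH 7.0, DOPC, DOPE, CHAPSO). Varying concentrations of two inhibitors titrated against each other, with C100Flag held at 0.50 μM. Aβ40 measured by sandwich ELISA. Data plotted as reciprocal plots and fit to a two-inhibitor equation.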

Assay [4] shares this target. The experiment in a line: Competitive inhibition of TSA 1 binding to gamma secretase (unknown origin). The class given is protein-complex assay. In short, it runs like this: as §2
Assay [5] addresses Gamma-secretase. The experiment in a line: Inhibition of gamma secretase (unknown origin) expressed in HEK293 cells assessed as reduction of A-beta40 levels using C100-FLAG as substrate incubated for 2 hrs by sandwich ELISA. Type of assay: cell-based, Homo sapiens.
Assay [6] addresses Gamma-secretase. The experiment in a line: Noncompetitive inhibition of gamma secretase (unknown origin) expressed in HEK293 cells assessed as reduction of A-beta40 levels using varying level of C100-FLAG as substrate incubated for 2 hrs by double reciprocal plot analysis. Type of assay: cell-based, Homo sapiens. In short, it runs like this:
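1 nM purified γ-secretase from suspension HEK293 cells (tetracistronic pMLINK) in HEPES pH 7.0, NaCl, DOPC, DOPE, 0.25% CHAPSO. Preincubated 30 min at 37 °C, then given inhibitor in DMSO (2% final) with C100Flag at 0–4.5 μM. Reaction run 2 h at 37 °C; Aβ40 read by sandwich ELISA. Ki obtained by fitting to a noncompetitive inhibition equation.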

For the compound `CC[C@H](C)[C@@H](NC(=O)[C@H](NC(=O)[C@H](NC(=O)C(C)(C)NC(=O)CNC(=O)[C@H](NC(=O)OC(C)(C)C)C(C)C)C(C)C)C(C)C)C(=O)NC(C)(C)C(=O)N[C@@H](C(=O)N[C@@H](C(=O)NC(C)(C)C(=O)NCCCCCCCCCCC(=O)N[C@H](C(=O)N[C@@H](Cc1ccccc1)[C@H](O)CN(Cc1ccccc1)C(=O)N[C@@H](CC(C)C)C(=O)N[C@H](C(N)=O)C(C)C)C(C)C)C(C)C)[C@@H](C)O`, the inhibition entry in assay [1], in assay [2], in assay [3] and in assay [4] was “Active” in each case. For `CC[C@H](C)[C@H](NC(=O)[C@@H](NC(=O)[C@@H](NC(=O)C(C)(C)NC(=O)CNC(=O)[C@@H](NC(=O)OC(C)(C)C)C(C)C)C(C)C)C(C)C)C(=O)NC(C)(C)C(=O)N[C@H](C(=O)N[C@H](C(=O)NC(C)(C)C(=O)NCCCCCCC(=O)N[C@H](C(=O)N[C@@H](Cc1ccccc1)[C@H](O)CN(Cc1ccccc1)C(=O)N[C@@H](CC(C)C)C(=O)N[C@H](C(N)=O)C(C)C)C(C)C)C(C)C)[C@@H](C)O`, the pIC50 at Gamma-secretase [5] was 8.82. On to `CC[C@H](C)[C@H](NC(=O)[C@@H](NC(=O)[C@@H](NC(=O)C(C)(C)NC(=O)CNC(=O)[C@@H](NC(=O)OC(C)(C)C)C(C)C)C(C)C)C(C)C)C(=O)NC(C)(C)C(=O)N[C@@H](Cc1ccccc1)C(=O)N[C@H](C(=O)NC(C)(C)C(=O)NCC(=O)NCC(=O)NCC(=O)N[C@H](C(=O)N[C@@H](Cc1ccccc1)[C@H](O)CN(Cc1ccccc1)C(=O)N[C@@H](CC(C)C)C(=O)N[C@H](C(N)=O)C(C)C)C(C)C)C(C)C`, for which the inhibition result in assay [1] and in assay [2] was “Active” throughout. In the case of `CC[C@H](C)[C@H](NC(=O)[C@@H](NC(=O)[C@@H](NC(=O)C(C)(C)NC(=O)CNC(=O)[C@@H](NC(=O)OC(C)(C)C)C(C)C)C(C)C)C(C)C)C(=O)NC(C)(C)C(=O)N[C@H](C(=O)N[C@H](C(=O)NC(C)(C)C(=O)NCCCCCCCCCCC(=O)N[C@H](C(=O)N[C@@H](Cc1ccccc1)[C@H](O)CN(Cc1ccccc1)C(=O)N[C@@H](CC(C)C)C(=O)N[C@H](C(N)=O)C(C)C)C(C)C)C(C)C)[C@@H](C)O`, the negative logarithm of the Ki (pKi) at Gamma-secretase [6] was 9.19. For the same compound, the negative-log IC50 (pIC50) on Gamma-secretase [5] is 9.15. With `CC[C@H](C)[C@H](NC(=O)[C@@H](NC(=O)[C@@H](NC(=O)C(C)(C)NC(=O)CNC(=O)[C@@H](NC(=O)OC(C)(C)C)C(C)C)C(C)C)C(C)C)C(=O)NC(C)(C)C(=O)N[C@H](C(=O)N[C@H](C(=O)NC(C)(C)C(=O)NCCCCCCCCCCCC(=O)N[C@H](C(=O)N[C@@H](Cc1ccccc1)[C@H](O)CN(Cc1ccccc1)C(=O)N[C@@H](CC(C)C)C(=O)N[C@H](C(N)=O)C(C)C)C(C)C)C(C)C)[C@@H](C)O`, at Gamma-secretase [5], the negative logarithm of the IC50 (pIC50) was 9.06. In the case of `CC[C@H](C)[C@H](NC(=O)[C@@H](NC(=O)[C@@H](NC(=O)C(C)(C)NC(=O)CNC(=O)[C@@H](NC(=O)OC(C)(C)C)C(C)C)C(C)C)C(C)C)C(=O)NC(C)(C)C(=O)N[C@H](C(=O)N[C@H](C(=O)NC(C)(C)C(=O)NCCCCCCCCC(=O)N[C@H](C(=O)N[C@@H](Cc1ccccc1)[C@H](O)CN(Cc1ccccc1)C(=O)N[C@@H](CC(C)C)C(=O)N[C@H](C(N)=O)C(C)C)C(C)C)C(C)C)[C@@H](C)O`, the negative-log IC50 (pIC50) at Gamma-secretase [5] was 8.96. Take `CC[C@H](C)[C@H](NC(=O)[C@@H](NC(=O)[C@@H](NC(=O)C(C)(C)NC(=O)CNC(=O)[C@@H](NC(=O)OC(C)(C)C)C(C)C)C(C)C)C(C)C)C(=O)NC(C)(C)C(=O)N[C@@H](Cc1ccccc1)C(=O)N[C@H](C(=O)NC(C)(C)C(=O)OC)C(C)C`: the inhibition entry in assay [1] is “Active”. Besides, the inhibition result in assay [2] and in assay [4] was “inactive” each time. Turning to `COC(=O)[C@@H](NC(=O)[C@H](CC(C)C)NC(=O)N(Cc1ccccc1)C[C@@H](O)[C@H](Cc1ccccc1)NC(=O)[C@@H](NC(=O)OC(C)(C)C)C(C)C)C(C)C`, the inhibition entry in assay [1] and in assay [3] was “inactive” in each case. Moreover, in assay [2], the inhibition result is “Active”.

Take `CC[C@H](C)[C@H](NC(=O)[C@@H](NC(=O)[C@@H](NC(=O)C(C)(C)NC(=O)CNC(=O)[C@@H](NC(=O)OC(C)(C)C)C(C)C)C(C)C)C(C)C)C(=O)NC(C)(C)C(=O)N[C@H](C(=O)N[C@H](C(=O)NC(C)(C)C(=O)N[C@H](C(=O)N[C@@H](Cc1ccccc1)[C@H](O)CN(Cc1ccccc1)C(=O)N[C@@H](CC(C)C)C(=O)N[C@H](C(N)=O)C(C)C)C(C)C)C(C)C)[C@@H](C)O`: on Gamma-secretase [5], the pIC50 is 8.12. Same read-out and setting: in the case of `CC[C@H](C)[C@H](NC(=O)[C@@H](NC(=O)[C@@H](NC(=O)C(C)(C)NC(=O)CNC(=O)[C@@H](NC(=O)OC(C)(C)C)C(C)C)C(C)C)C(C)C)C(=O)NC(C)(C)C(=O)N[C@H](C(=O)N[C@H](C(=O)NC(C)(C)C(=O)NCCCCC(=O)N[C@H](C(=O)N[C@@H](Cc1ccccc1)[C@H](O)CN(Cc1ccccc1)C(=O)N[C@@H](CC(C)C)C(=O)N[C@H](C(N)=O)C(C)C)C(C)C)C(C)C)[C@@H](C)O` it was 8.49; in that of `CC[C@H](C)[C@H](NC(=O)[C@@H](NC(=O)[C@@H](NC(=O)C(C)(C)NC(=O)CNC(=O)[C@@H](NC(=O)OC(C)(C)C)C(C)C)C(C)C)C(C)C)C(=O)NC(C)(C)C(=O)N[C@H](C(=O)N[C@H](C(=O)NC(C)(C)C(=O)NCCC(=O)N[C@H](C(=O)N[C@@H](Cc1ccccc1)[C@H](O)CN(Cc1ccccc1)C(=O)N[C@@H](CC(C)C)C(=O)N[C@H](C(N)=O)C(C)C)C(C)C)C(C)C)[C@@H](C)O`, 8.22. Same read-out and setting: as for `CC[C@H](C)[C@H](NC(=O)[C@@H](NC(=O)[C@@H](NC(=O)C(C)(C)NC(=O)CNC(=O)[C@@H](NC(=O)OC(C)(C)C)C(C)C)C(C)C)C(C)C)C(=O)NC(C)(C)C(=O)N[C@H](C(=O)N[C@H](C(=O)NC(C)(C)C(=O)OC)C(C)C)[C@@H](C)O`, the figure is 7.46.

For the compound `CC[C@H](C)C(NC(=O)[C@@H](NC(=O)C(C)(C)NC(=O)[C@@H](NC(=O)[C@H](Cc1ccccc1)NC(=O)C(C)(C)NC(=O)[C@@H](NC(=O)[C@@H](NC(=O)[C@@H](NC(=O)C(C)(C)NC(=O)CNC(=O)[C@@H](NC(=O)OC(C)(C)C)C(C)C)C(C)C)C(C)C)[C@@H](C)CC)C(C)C)C(C)C)C(=O)N[C@H](C(=O)N[C@H](C(=O)N[C@@H](Cc1ccccc1)[C@H](O)CN(Cc1ccccc1)C(=O)N[C@@H](CC(C)C)C(=O)N[C@H](C(N)=O)C(C)C)C(C)C)C(C)C` (some centres not stated), at Gamma-secretase [5], the pIC50 was 7.23.
